# H69AR inhibit – blocks growth of human H69AR lung tumor cells. H69AR lung tumor viability, ATP luminescence, 72 h; active compounds read low. viability, % at 10 µM. hit rate 6% among 85,000;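 active = viability at or below 40%; inactive = viability above 40%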;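 note: multidrug resistant small cell line overexpressing MRP-1 efflux transporter; 100% = mean luminescence of untreated control wells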
# HCT116 bCat-KO – beta-catenin-lacking colon tumor cell growth suppression; viability, % at 10 µM; HCT116 beta-catenin knockout viability, CellTiter-Glo, 60 h; active compounds read low; AID 818; hit rate 1.5% among 140,000;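 active = viability at or under a set limit, the compound median less 4 SD, cut at about 6% in these data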;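 note: 0% = Hyamine 1622 control at 20 µM and 100% = untreated cell control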
# Pyk2 oligo antag – blocks oligomerization of human Pyk2 in cells | Q14289 | hit rate 0.83% among 99,000 | z-score (the deposit names both 25 µM and 10 µM) | AID 1347419 | Q293 cells, Pyk2 FERM NanoBiT luminescence; active compounds read low;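 active = Z-score of -3 or lower, scaled per plate to the spread of control and sample wells; inactive = z-score above -3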;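 note: negative z-score means lost luminescence so less FERM oligomerization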
# Target sequence (Q14289 whole entry, looked up): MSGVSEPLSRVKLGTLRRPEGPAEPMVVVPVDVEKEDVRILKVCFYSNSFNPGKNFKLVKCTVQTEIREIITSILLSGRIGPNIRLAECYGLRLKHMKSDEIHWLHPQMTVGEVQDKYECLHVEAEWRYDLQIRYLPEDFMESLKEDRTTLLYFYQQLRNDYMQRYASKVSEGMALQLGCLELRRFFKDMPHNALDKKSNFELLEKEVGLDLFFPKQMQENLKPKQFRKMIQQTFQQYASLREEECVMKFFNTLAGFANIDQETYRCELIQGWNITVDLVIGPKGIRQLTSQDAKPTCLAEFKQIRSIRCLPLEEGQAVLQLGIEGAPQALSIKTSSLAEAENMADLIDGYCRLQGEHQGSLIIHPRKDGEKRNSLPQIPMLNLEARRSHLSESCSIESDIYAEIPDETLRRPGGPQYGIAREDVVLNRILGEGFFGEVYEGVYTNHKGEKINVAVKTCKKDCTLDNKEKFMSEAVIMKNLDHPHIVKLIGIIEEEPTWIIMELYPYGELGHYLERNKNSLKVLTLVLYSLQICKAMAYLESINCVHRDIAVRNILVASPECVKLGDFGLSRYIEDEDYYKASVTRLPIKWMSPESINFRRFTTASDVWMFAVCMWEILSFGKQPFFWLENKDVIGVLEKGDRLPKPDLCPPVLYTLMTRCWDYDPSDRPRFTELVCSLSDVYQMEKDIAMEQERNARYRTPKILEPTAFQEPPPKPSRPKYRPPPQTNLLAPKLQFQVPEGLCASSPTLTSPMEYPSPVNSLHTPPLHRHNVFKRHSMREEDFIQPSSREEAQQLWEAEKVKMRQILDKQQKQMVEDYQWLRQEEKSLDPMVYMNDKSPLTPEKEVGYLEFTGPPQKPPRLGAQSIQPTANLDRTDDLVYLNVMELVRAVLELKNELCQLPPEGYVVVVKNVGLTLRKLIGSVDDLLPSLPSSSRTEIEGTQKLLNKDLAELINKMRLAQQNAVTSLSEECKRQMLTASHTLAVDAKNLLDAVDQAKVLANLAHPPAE
# HUVEC prolif 384 – human endothelial cell proliferation inhibition. HUVEC proliferation, CellTiter-Glo luminescence, 72 h; active compounds read low. viability, % at 10 µM (by protocol). hit rate 1.1% among 86,000. AID 648;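 active = viability at or below 30%; inactive = viability above 30%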;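 note: 100% = median luminescence of DMSO-only cell control wells on each plate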
# HCT116 PTEN-null – growth suppressors of cells with PTEN tumor suppressor deletion | HCT116 PTEN-null viability, CellTiter-Glo, 60 h; active compounds read low | viability, % at 10 µM | hit rate 1.2% among 140,000;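 active = viability at or below a set limit, 4 SD under the median of all tested compounds, cut at about 3.7% in these data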;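 note: PTEN knockout HCT116 line with beta catenin targeted HCT116 as companion control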
# Fibroblast inh – blocks proliferation of human lung fibroblasts | LL 47 human lung fibroblast viability, ATP luminescence; active compounds read low | hit rate 1.1% among 85,000 | viability, % at 10 µM | AID 719;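 active = viability at or below 50% in the single dose screen; inactive = viability above 50%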;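 note: compound exposure lasted 72 h before the ATP readout; 100% = median luminescence of untreated cell-only wells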
#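 Test system: LL 47 human lung fibroblasts / Incubation: 72 h compound exposure at 37 °C after overnight plating / Technique: luminescent ATP detection, CellTiter-Glo / Compound dosing: 0.1% DMSO in all compound wells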
# * marks the source's active call; other numbers are inactive results; x = no result given. Shown is part of a subset that was picked to be rich in hits.
SMILES,H69AR inhibit,HCT116 bCat-KO,Pyk2 oligo antag,HUVEC prolif 384,HCT116 PTEN-null,Fibroblast inh
O=C(CSc1nnnn1-c1ccc2c(c1)OCO2)NCc1ccccc1,19*,35,-0.69,56,34,82
Cc1nn(-c2cc(N(S(C)(=O)=O)S(C)(=O)=O)c(Cl)cc2Cl)c(=O)n1C,x,103,x,x,97,x
CCC(=O)N(CCCN(C)C)c1nc(-c2cc(OC)ccc2OC)cs1,79,84,0.48,90,79,98
C#CCSc1nnc(CSc2nc3ccccc3s2)n1-c1ccccc1,3.0*,81,-0.63,80,83,89
CN1Cc2cc(C(=O)c3cc(Cl)cc(CSc4ncccn4)c3O)cnc2NC1=O,25*,22,x,52,22,51
CCOc1ccc(N(CC(=O)Nc2ccccc2C(=O)N2CCOCC2)S(=O)(=O)c2ccc(F)cc2)cc1,x,93,x,x,81,x
NC(=O)C(c1ccc(Cl)cc1Cl)c1ncc(C(F)(F)F)cc1Cl (stereo unspecified),x,90,-0.12,x,90,x
CCOC(=O)c1c(C)[nH]c(C(=O)COC(=O)CNC(=O)c2ccc(Cl)cc2Cl)c1C,x,93,-0.34,x,100,x
COc1ccc(NC(=O)CSc2nnc(-c3cccs3)n2-c2ccccc2)cc1,46,52,-0.42,21*,51,39*
C=C(C(=O)c1ccccc1)C(c1ccccc1)C(C)C(=O)c1ccccc1 (stereo unspecified),x,11,x,x,9,x
Cc1c(C(=O)Nc2ccc3oc(-c4cccnc4)nc3c2)oc2ccccc12,3.4*,79,-0.37,37,75,15*
Cn1c(SC2=CS(=O)(=O)c3ccccc32)nc2ccccc21,0.6*,2.5*,-2.1,43,1.4*,2.2*
COc1ccc(OC)c(NC(=O)C2CCCN(S(=O)(=O)c3c(C)noc3C)C2)c1 (stereo unspecified),79,95,0.14,94,88,102
COc1cccc(NC(=O)N(CCCN2CCOCC2)C(C)c2cc3ccccc3o2)c1 (stereo unspecified),32*,69,0.38,84,65,90
O=C(OCC1OC(n2cnc3c(N(C(=O)c4ccccc4)C(=O)c4ccccc4)ncnc32)C(O)C1F)c1ccccc1 (stereo unspecified),2.7*,78,-0.3,84,82,105
Cc1ccc(C=Nc2ccc(N(C)C)cc2)o1,68,5.4*,-0.32,90,38,106
O=C(Nc1cccc(-c2cnc3ccccc3n2)c1)c1cccc(NC(=O)c2ccco2)c1,8.1*,75,-4.4*,17*,71,35*
C=C(C(=O)c1ccccc1)C(C)C(=C)C(=O)c1ccccc1,x,2.4*,x,x,1.4*,x
CCOC(=O)N1CCN(S(=O)(=O)c2ccc(C(=O)NNc3nc4cc(C)cc(C)c4s3)cc2)CC1,x,8,x,x,11,x
Cc1cc2ncn(/N=C/c3cc(Br)ccc3O)c2cc1C,31*,84,x,94,89,100
Cc1ccc(CCNc2ccccc2C)cn1,108,98,1.5,105,100,99
O=C(O)C1C2CCC(O2)C1C(=O)Nc1ccc(O)cc1 (stereo unspecified),x,92,x,x,93,x
Cc1cc(NCCN2CCOCC2)n2nc(C)c(-c3ccc(Cl)cc3)c2n1,12*,37,0.34,48,28,74
Cc1cccc(-c2nnc(SCC#N)n2-c2cccc(Cl)c2)c1,84,85,0.51,103,83,106
CCN(CC)C(=O)C1CCCN(c2ccc([N+](=O)[O-])cc2/C=N/NC(=O)c2cccc(O)c2)C1 (stereo unspecified),x,56,-1.4,x,51,x
SMILES,H69AR inhibit,HCT116 bCat-KO,Pyk2 oligo antag,HUVEC prolif 384,HCT116 PTEN-null,Fibroblast inh
CC1CC(C)(C)N(C(=O)CSc2ccc(-c3ccc(F)cc3)nn2)c2ccccc21 (stereo unspecified),x,4.9*,-0.28,x,4,x
COC(=O)c1c(NC(=O)COC(=O)CCc2ccc(S(=O)(=O)N3CCOCC3)cc2)sc2c1CCC2,x,85,x,x,79,x
Cc1cc(C)cc(NC(=O)CSCc2nc3c(nnn3Cc3ccc(F)cc3)c(=O)[nH]2)c1,96,x,-0.96,85,x,100
COc1ccccc1-c1cc(C(=O)N2CCN(c3ccccc3OC)CC2)no1,28*,77,-2.9,77,55,97
Cn1c(=O)n(CCc2ccccc2)c(=O)c2c1nc1n2CCCN1CCc1ccccc1,92,16,-2.9,3.7*,16,46*
Cc1c(NC(=O)C2CCCNC2=O)c(=O)n(-c2ccccc2)n1C (stereo unspecified),39*,37,0.63,94,39,x
Nc1nnnn1/N=C/c1cccc(OCc2ccccc2Cl)c1,72,81,0.82,17*,70,88
CC(=O)Nc1cccc(C(=O)/C=C/c2ccc(Br)cc2)c1,x,1.5*,x,x,1.3*,x
O=C(Cc1n[nH]c(=O)c2ccccc12)OCC(=O)c1ccc2c(c1)OCCO2,24*,16,0.44,44,15,65
Cc1cc2cc(CNC(=O)Cc3cccs3)ccc2n1C,38*,x,x,61,x,107
COc1ccccc1S(=O)(=O)Cc1ccc(C(=O)N2CCN(c3ccc(C)cc3)C(C)C2)o1 (stereo unspecified),x,57,x,x,54,x
COc1ccc(OC)c2sc(N3CCCCC3)nc12,80,91,0.95,94,112,46*
CCSc1nc2ccccc2n1C(=O)/C=C/c1ccc(OC)c(OC)c1,x,5.4*,x,x,5,x
CCOC(=O)c1oc2ccccc2c1NC(=O)c1ccc2c(c1)OCO2,73,97,-0.8,66,91,104
CCCCn1c(SCc2ccc(Cl)cc2)nc2c1c(=O)[nH]c(=O)n2C,27*,91,-1.3,59,79,90
COc1cccc2cc(-c3nnc(SCC(=O)Nc4cc(C(F)(F)F)ccc4Cl)n3N)oc12,7.6*,51,0.35,69,45,88
CC(c1ccccc1)C(CC(=O)O)C(=O)NC1CCCCC1 (stereo unspecified),105,109,x,97,80,102
O=C(c1ccccc1)N1CCN(c2ccc([N+](=O)[O-])c(NCc3cccnc3)c2)CC1,x,90,x,x,84,x
COc1ccc(-c2nc3c(c(=O)[nH]c(=O)n3Cc3ccccc3)n2C)cc1,65,78,-0.91,86,82,100
COc1ccc(N2C(=O)CC(Sc3nnc(-c4ccccc4)o3)C2=O)cc1 (stereo unspecified),1.4*,98,0.66,95,89,2.2*
Cc1ccc(C(=O)CSC2=C(C#N)C(c3ccco3)C3=C(CC(C)(C)CC3=O)N2)cc1 (stereo unspecified),70,90,0.49,79,89,86
COc1ccccc1NC(=O)CSc1nnc(COc2ccc(Cl)cc2)n1Cc1ccco1,50,72,-0.15,75,71,91
C/C=C/CSc1nc2c(c(=O)[nH]c(=O)n2C)n1Cc1ccc(C)cc1,18*,52,x,81,64,94
CCOc1ncccc1C(=O)NCc1ccc(C)cc1,x,88,x,x,100,x
O=C1CCCC2=C1C1c3ccccc3C(=O)N1c1ccc(C(=O)c3ccccc3)cc1N2 (stereo unspecified),21*,40,-1,50,29,107
CC1=C(C#N)C(Nc2ccc(Cl)cn2)(C(F)(F)F)C(=O)N1 (stereo unspecified),94,78,-1.9,91,95,94
O=C(Nc1ccc([N+](=O)[O-])cc1)Nc1ccc(OC(F)F)c(Cl)c1,x,1.0*,x,x,1.1*,x

# Source: PubChem (several laboratories)
